What all share (format): functional
For assay [1], the system named is Oryza sativa. Briefly: Toxicity against Oryza sativa xiuanyou 63 (rice) assessed as growth inhibition at 7.5 ug/mL measured 15 days post compound treatment by pot-culture method. The following applies: xiuanyou 63, 360 h, read-out: GI. The essentials:
(§1)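 Pot-culture assay on whole plants. Compounds were dissolved in toluene, diluted in water, and emulsified with a drop of Tween 80. Five parallel tests per compound, each compared with an untreated control, read as the ratio of growth inhibition. The 500 µg/mL level was the preliminary screen; the follow-up used 0.9375–15 µg/mL on cucumber, rice and semen euphorbiae.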

Assay [2] relates to Echinochloa crus-galli. Description: Herbicidal activity against semen euphorbiae assessed as inhibition of weed growth at 7.5 ug/mL measured 15 days post compound treatment by pot-culture method. The note with it: 360 h, read-out: GI. The essentials: as §1
Assay [3] concerns Cucumis sativus. Briefly: Herbicidal activity against Cucumis sativus jinyou 15 (cucumber) assessed as inhibition of weed growth at 3.75 ug/mL measured 15 days post compound treatment by pot-culture method. The following applies: jinyou 15, 360 h, read-out: GI. The procedure, abridged: as §1
Assay [4] is described as follows: Herbicidal activity against semen euphorbiae assessed as inhibition of weed growth at 500 ug/mL measured 15 days post compound treatment by pot-culture method. The note with it: 360 h; read-out: GI. The procedure, abridged: as §1
Assay [5] relates to Cucumis sativus. Briefly: Herbicidal activity against Cucumis sativus jinyou 15 (cucumber) assessed as inhibition of weed growth at 500 ug/mL measured 15 days post compound treatment by pot-culture method. The note with it: jinyou 15, 360 h, read-out: GI. The procedure, abridged:
as §1

The test system of assay [6] is Oryza sativa. Briefly: Toxicity against Oryza sativa xiuanyou 63 (rice) assessed as growth inhibition at 1.875 ug/mL measured 15 days post compound treatment by pot-culture method. The note with it: xiuanyou 63, 360 h, read-out: GI. The essentials:
as §1

The test system of assay [7] is Oryza sativa. Description: Toxicity against Oryza sativa xiuanyou 63 (rice) assessed as growth inhibition at 0.9375 ug/mL measured 15 days post compound treatment by pot-culture method. The note with it: xiuanyou 63, 360 h, read-out: GI. The essentials:
as §1

The subject of assay [8] is Echinochloa crus-galli. Description: Herbicidal activity against semen euphorbiae assessed as inhibition of weed growth at 3.75 ug/mL measured 15 days post compound treatment by pot-culture method. The note with it: 360 h, read-out: GI. The procedure, abridged: as §1
The subject of assay [9] is Echinochloa crus-galli. Briefly: Herbicidal activity against semen euphorbiae assessed as inhibition of weed growth at 15 ug/mL measured 15 days post compound treatment by pot-culture method. The following applies: 360 h, read-out: GI. The procedure, abridged: as §1
Assay [10] has as its system Echinochloa crus-galli. Description: Herbicidal activity against semen euphorbiae assessed as inhibition of weed growth at 1.875 ug/mL measured 15 days post compound treatment by pot-culture method. The following applies: 360 h, read-out: GI. The procedure, abridged: as §1
Assay [11] concerns Oryza sativa. Briefly: Toxicity against Oryza sativa xiuanyou 63 (rice) assessed as growth inhibition at 15 ug/mL measured 15 days post compound treatment by pot-culture method. The following applies: xiuanyou 63, 360 h, read-out: GI. The essentials: as §1
Assay [12] has as its system Echinochloa crus-galli. Description: Herbicidal activity against semen euphorbiae assessed as inhibition of weed growth at 0.9375 ug/mL measured 15 days post compound treatment by pot-culture method. The note with it: 360 h, read-out: GI. The procedure, abridged: as §1
For assay [13], the system named is Cucumis sativus. Briefly: Herbicidal activity against Cucumis sativus jinyou 15 (cucumber) assessed as inhibition of weed growth at […] measured 15 days post compound treatment by pot-culture method. The note with it: jinyou 15, 360 h, read-out: GI. The procedure, abridged:
as §1

Assay [14] concerns Oryza sativa. Briefly: Toxicity against Oryza sativa xiuanyou 63 (rice) assessed as growth inhibition at 3.75 ug/mL measured 15 days post compound treatment by pot-culture method. The note with it: xiuanyou 63, 360 h, read-out: GI. The essentials:
as §1

The text below walks through data of ChEMBL document CHEMBL3046601, “Synthesis and herbicidal activity of N,N-diethyl-3-(arylselenonyl)-1H-1,2,4-triazole-1-carboxamide” (2006).

For `CCN(CC)C(=O)n1cnc([Se](=O)(=O)c2c(C)cc(C)cc2C)n1`, the inhibition of growth at 7.5 µg/mL in [1] was 8.3%; in assay [2], 91.1%. In assay [3], the inhibition of growth at 3.75 µg/mL turned out to be 100%. For the same compound, the inhibition of growth at 500 µg/mL in assay [4] and in assay [5] was 100% in each case.
For `CCN(CC)C(=O)n1cnc([Se](=O)(=O)c2ccc(OC)cc2)n1`, the inhibition of growth at 500 µg/mL worked out at 63.9% in [4] and 30.3% in assay [5].
Take `CCN(CC)C(=O)n1cnc([Se](=O)(=O)c2ccc(C)cc2C)n1`: the inhibition of growth at 500 µg/mL in assay [4] stood at 51%; in [5] it was 42%.
On the same counts, the results for `CCN(CC)C(=O)n1cnc([Se](=O)(=O)c2ccc(F)c(Cl)c2)n1` are 39.6% and 10.7%.
Turning to `CCN(CC)C(=O)n1cnc([Se](=O)(=O)c2ccc(C(F)(F)F)c(Cl)c2)n1`, the inhibition of growth at 500 µg/mL amounted to 45.6% in assay [4] and 15.3% in assay [5].
As for `CCN(CC)C(=O)n1cnc([Se](=O)(=O)c2ccc(Cl)cc2)n1`, the figures for the inhibition of growth at 500 µg/mL in assay [4] and in assay [5] were 17% and 18.6%, respectively.
`CCN(CC)C(=O)n1cnc([Se](=O)(=O)c2ccc(F)c(F)c2)n1`: the inhibition of growth at 500 µg/mL in assay [4] worked out at 44.3%; in [5], 44%.
On to `CCN(CC)C(=O)n1cnc([Se](=O)(=O)c2ccccc2)n1`, for which the inhibition of growth at 500 µg/mL was determined as 4.18% in assay [4] and 8.75% in assay [5].
Consider `CCN(CC)C(=O)n1cnc(S(=O)(=O)c2c(C)cc(C)cc2C)n1` [CAFENSTROLE], for which the inhibition of growth at 1.875 µg/mL stood at 13.9% in assay [6] and 46.7% in assay [10]. The inhibition of growth at 7.5 µg/mL amounted to 72% in [1] and 95.6% in [2]. The inhibition of growth at 0.9375 µg/mL in assay [7] was determined as 0%; in assay [12], 17.8%. Further, the results for the inhibition of growth at 3.75 µg/mL in assay [8] and in assay [14] were 84.4% and 47.2%, respectively. Moreover, the inhibition of growth at 15 µg/mL in assay [9] and in assay [11] was 100% each time. The inhibition of growth in assay [13] came to 100%. The inhibition of growth at 500 µg/mL in assay [4] and in assay [5] was 100% each time.
On to `CCN(CC)C(=O)n1cnc([Se](=O)(=O)c2ccc(F)cc2F)n1`, for which the figures for the inhibition of growth at 500 µg/mL in assay [4] and in [5] were 53.9% and 33.9%, respectively.
On the same counts, the results for `CCN(CC)C(=O)n1cnc([Se](=O)(=O)c2cccc(C(F)(F)F)c2)n1` are 25.2% and 18.5%.
Take `CCN(CC)C(=O)n1cnc([Se](=O)(=O)c2ccc([N+](=O)[O-])cc2)n1`: the inhibition of growth at 500 µg/mL in assay [4] worked out at 46.4%; in assay [5], 26.9%.
As for `CCN(CC)C(=O)n1cnc([Se](=O)(=O)c2c(C)cccc2C)n1`, the inhibition of growth at 7.5 µg/mL stood at 2.8% in [1] and 88.9% in assay [2]. For the same compound, in [3], the inhibition of growth at 3.75 µg/mL stood at 100%. Besides, the inhibition of growth at 500 µg/mL in [4] and in assay [5] was 100% throughout.
